Results reported in ChEMBL document CHEMBL3098079, “Discovery of hybrid Hsp90 inhibitors and their anti-neoplastic effects against gefitinib-resistant non-small cell lung cancer (NSCLC)” (2014).
Values belong to the compound of their own block, whether it stands above or below them. Activity calls are given as the source filed them. The calls are words filed in the database; no cut-off is given here.

What was measured:
NCI-H1975 [1] = test: Antiproliferative activity against gefitinib-resistant human NCI-H1975 cells after 1 to 3 days by MTS assay; assay type: functional
Method in brief: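 H1975 (gefitinib-resistant NSCLC, T790M/L858R EGFR) cells exposed to compound at a range of concentrations; viability read by MTS assay at 1, 2 and 3 days of treatment. Data given as mean ± SD, n = 4.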

[2] = target: Heat shock protein HSP 90-beta (Homo sapiens) (UniProt P08238); test: Inhibition of HSP90 in gefitinib-resistant human NCI-H1975 cells assessed as downregulation of Tyr1068 phosphorylated EGFR level at 1 to 100 uM after 24 hrs by Western blot method; assay type: cell-based
Method in brief: (§1)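 Dose-response immunoblotting: H1975 cells incubated 24 h with increasing compound concentrations, then lysates probed by Western blot for Hsp90 clients (EGFR, Her2, Met, Akt), downstream signaling proteins and Hsp70. Geldanamycin (1 μM) positive control; DMSO negative control.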

[3] = target: Heat shock protein HSP 90-beta (Homo sapiens) (UniProt P08238); test: Inhibition of HSP90 in gefitinib-resistant human NCI-H1975 cells assessed as transcriptional upregulation of Hsp70 at 40 uM after 24 hrs by Western blot method; assay type: cell-based
Method in brief: (§2)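 H1975 cells treated 24 h with each compound at 40 μM; Hsp90 client proteins and Hsp70 probed by Western blot. Geldanamycin (1 μM) as positive control, DMSO as negative control.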

[4] = target: Heat shock protein HSP 90-beta (Homo sapiens) (UniProt P08238); test: Inhibition of HSP90 in gefitinib-resistant human NCI-H1975 cells assessed as degradation of MET at 40 uM after 24 hrs by Western blot method; assay type: cell-based; method in brief: as §2
[5] = target: Heat shock protein HSP 90-beta (Homo sapiens) (UniProt P08238); test: Inhibition of HSP90 in gefitinib-resistant human NCI-H1975 cells assessed as transcriptional upregulation of Hsp70 after 24 hrs by Western blot method; assay type: cell-based; method in brief: as §1
[6] = target: Heat shock protein HSP 90-beta (Homo sapiens) (UniProt P08238); test: Inhibition of HSP90 in gefitinib-resistant human NCI-H1975 cells assessed as downregulation of Ser473 phosphorylated AKT level at 1 to 100 uM after 24 hrs by Western blot method; assay type: cell-based; method in brief: as §1
NCI-H1975 [7] = test: Downregulation of ERK1/2 in gefitinib-resistant human NCI-H1975 cells at 1 to 100 uM after 24 hrs by Western blot method; assay type: functional, cell-based; method in brief: as §1
[8] = target: Heat shock protein HSP 90-beta (Homo sapiens) (UniProt P08238); test: Inhibition of HSP90 in gefitinib-resistant human NCI-H1975 cells assessed as degradation of MET after 24 hrs by Western blot method; assay type: cell-based; method in brief: as §1
[9] = target: Heat shock protein HSP 90-beta (Homo sapiens) (UniProt P08238); test: Inhibition of HSP90 in gefitinib-resistant human NCI-H1975 cells assessed as degradation of AKT at 40 uM after 24 hrs by Western blot method; assay type: cell-based; method in brief: as §2
[10] = target: Heat shock protein HSP 90-beta (Homo sapiens) (UniProt P08238); test: Inhibition of HSP90 in gefitinib-resistant human NCI-H1975 cells assessed as degradation of EGFR after 24 hrs by Western blot method; assay type: cell-based; method in brief: as §1
[11] = target: Heat shock protein HSP 90-beta (Homo sapiens) (UniProt P08238); test: Inhibition of HSP90 in gefitinib-resistant human NCI-H1975 cells assessed as degradation of EGFR at 40 uM after 24 hrs by Western blot method; assay type: cell-based; method in brief: as §2
[12] = target: Heat shock protein HSP 90-beta (Homo sapiens) (UniProt P08238); test: Inhibition of HSP90 in gefitinib-resistant human NCI-H1975 cells assessed as degradation of HER2 after 24 hrs by Western blot method; assay type: cell-based; method in brief: as §1
[13] = target: Heat shock protein HSP 90-beta (Homo sapiens) (UniProt P08238); test: Inhibition of HSP90 in gefitinib-resistant human NCI-H1975 cells assessed as downregulation of Thr202/Tyr204 phosphorylated ERK1/2 level at 1 to 100 uM after 24 hrs by Western blot method; assay type: cell-based; method in brief: as §1
[14] = target: Heat shock protein HSP 90-beta (Homo sapiens) (UniProt P08238); test: Inhibition of HSP90 in gefitinib-resistant human NCI-H1975 cells assessed as degradation of HER2 at 40 uM after 24 hrs by Western blot method; assay type: cell-based; method in brief: as §2
[15] = target: Heat shock protein HSP 90-beta (Homo sapiens) (UniProt P08238); test: Inhibition of HSP90 in gefitinib-resistant human NCI-H1975 cells assessed as degradation of AKT after 24 hrs by Western blot method; assay type: cell-based; method in brief: as §1

Chain of Heat shock protein HSP 90-beta (Homo sapiens) (P08238 whole entry): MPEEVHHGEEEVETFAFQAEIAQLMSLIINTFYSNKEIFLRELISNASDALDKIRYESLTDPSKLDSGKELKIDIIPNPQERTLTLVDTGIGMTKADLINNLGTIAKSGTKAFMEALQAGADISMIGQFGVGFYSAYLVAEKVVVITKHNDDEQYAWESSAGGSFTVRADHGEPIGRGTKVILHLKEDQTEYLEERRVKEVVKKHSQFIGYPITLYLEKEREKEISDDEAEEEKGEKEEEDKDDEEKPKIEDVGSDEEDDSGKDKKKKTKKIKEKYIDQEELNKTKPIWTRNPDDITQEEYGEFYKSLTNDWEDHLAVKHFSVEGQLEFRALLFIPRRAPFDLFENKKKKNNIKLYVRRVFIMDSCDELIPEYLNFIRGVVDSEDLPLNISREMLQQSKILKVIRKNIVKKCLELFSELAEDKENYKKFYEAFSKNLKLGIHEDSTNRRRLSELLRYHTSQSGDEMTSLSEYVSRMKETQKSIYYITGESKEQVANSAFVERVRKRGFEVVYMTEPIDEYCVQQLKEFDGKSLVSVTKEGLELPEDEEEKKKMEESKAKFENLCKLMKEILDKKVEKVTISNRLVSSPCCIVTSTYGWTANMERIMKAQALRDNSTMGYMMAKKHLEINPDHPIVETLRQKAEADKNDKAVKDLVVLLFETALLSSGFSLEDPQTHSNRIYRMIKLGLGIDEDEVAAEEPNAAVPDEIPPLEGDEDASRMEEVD

GI50 (NCI-H1975 [1]): 1 µM
Structure (SMILES): CCNC(=O)c1n[nH]c(-c2cc(Cl)c(O)cc2O)c1-c1ccc(OC)cc1

Structure (SMILES): COc1ccc(/C=C/C(=O)c2cc(Cl)c(O)cc2O)c(OC)c1
inhibition (NCI-H1975 [1]): Dose-dependent effect

inhibition [2]: Active
inhibition [3]: Active
inhibition [4]: Active
inhibition [5]: Dose-dependent effect
inhibition [6]: Active
inhibition [8]: Dose-dependent effect
inhibition [9]: Active
inhibition [10]: Dose-dependent effect
GI50 (NCI-H1975 [1]): 48 µM
inhibition [11]: Active
inhibition [12]: Dose-dependent effect
inhibition [13]: Active
inhibition [14]: Active
inhibition [15]: Dose-dependent effect
Structure (SMILES): COc1cc(/C=C/C(=O)c2cc(Cl)c(O)cc2O)cc(OC)c1OC
Activity (NCI-H1975 [7]): inactive
inhibition (NCI-H1975 [1]): Dose-dependent effect

GI50 (NCI-H1975 [1]): 50 µM
Structure (SMILES): CCCCn1c(Cc2cc(OC)c(OC)c(OC)c2)nc2c(N)ncnc21

Structure (SMILES): O=C(/C=C/c1ccc(O)cc1O)c1cc(Cl)c(O)cc1O
inhibition (NCI-H1975 [1]): Dose-dependent effect
